Source: PubChem BioAssay (several laboratories)
ERa SRC1 inh = ER-alpha (human) coactivator binding inhibition | 86,000 tested, 1.7% active | inhibition, % at 25.6 µM | TR-FRET ER-alpha LBD / SRC-1 peptide, estradiol-bound | P03372; in the data active = inhibition above about 50%
ERb coact inh = ER-beta (human) coactivator binding inhibition; Q92731; TR-FRET ER-beta LBD / SRC1-Cy5 peptide binding; receptor agonist-loaded with 1 µM estradiol; inhibition, % at 25.6 µM; 86,000 tested, 1.3% active; AID 633;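 active = compounds whose percent inhibition of the receptor-coactivator binding signal exceeds about 50% in the single-dose screen, limit read from the data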
Target sequence (Q92731 whole entry, looked up, the tested form may be a part): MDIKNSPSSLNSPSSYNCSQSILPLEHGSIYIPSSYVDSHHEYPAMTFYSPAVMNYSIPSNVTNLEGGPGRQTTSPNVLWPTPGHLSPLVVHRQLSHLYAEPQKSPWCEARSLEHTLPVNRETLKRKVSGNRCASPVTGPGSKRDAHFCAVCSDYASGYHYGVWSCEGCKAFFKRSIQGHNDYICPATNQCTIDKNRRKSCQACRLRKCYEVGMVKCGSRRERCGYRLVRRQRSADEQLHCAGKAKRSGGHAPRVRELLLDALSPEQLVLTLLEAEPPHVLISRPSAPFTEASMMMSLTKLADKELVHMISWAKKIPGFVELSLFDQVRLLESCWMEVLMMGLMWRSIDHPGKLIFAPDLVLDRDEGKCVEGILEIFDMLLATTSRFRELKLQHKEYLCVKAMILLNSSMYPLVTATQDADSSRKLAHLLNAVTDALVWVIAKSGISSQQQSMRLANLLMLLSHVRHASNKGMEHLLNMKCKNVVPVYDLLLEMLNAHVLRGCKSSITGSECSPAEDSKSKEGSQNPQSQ
sEH act = soluble epoxide hydrolase (human) activation. purified human sEH enzymatic activity, activator screen. activation, % at 2 µM. 91,000 tested, 0.04% active; in the data active = activation above about 37%
sEH inhibitor = soluble epoxide hydrolase (human) inhibition | P34913 | recombinant human sEH enzymatic activity assay | inhibition, % at 2 µM | 91,000 tested, 0.34% active; in the data active = inhibition above about 80%
ERa SRC1 pot = enhances coactivator binding to human estrogen receptor alpha; coactivator binding (% of control), % at 25.6 µM; 86,000 tested, 1.3% active; TR-FRET ERalpha-LBD/SRC-Cy5 coactivator binding, 2 h; 100 = basal binding, no effect; P03372; in the data active = activity above about 200%;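 note: binding measured in presence of low estradiol as agonist stimulus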
HIV Rev-RRE inh = inhibitors of HIV-1 Rev-RRE RNA interaction; AID 704; Rev peptide-RRE RNA binding, FRET; inhibition, % at 8 µM; 97,000 tested, 0.79% active;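 active = inhibition above the screen-wide mean plus 3 SD, cut at about 35% in these data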
Target sequence (P05866 whole entry, looked up): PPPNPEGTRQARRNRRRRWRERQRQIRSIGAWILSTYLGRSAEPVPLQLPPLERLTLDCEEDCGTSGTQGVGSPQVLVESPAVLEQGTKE
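Test system: Cy5-tagged RRE RNA duplex with fluorescein-tagged Rev peptide; Probe or stimulus: labelled Rev peptide; Schedule: 5 min preincubation and 15 min binding, 25 °C; Signal: FRET fluorescence readout; Evaluation: % inhibition from 671/540 nm acceptor-to-donor ratio, scaled between controls; Control set: DMSO and neomycin B.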
A number is an active result; - = inactive; . = not tested or not shown; + = active, no number; [ ] = remark or other dose. In the library only some 3.5% were active in any assay of this set; here they are far more common.

SMILES | ERa SRC1 inh | ERb coact inh | sEH act | sEH inhibitor | ERa SRC1 pot | HIV Rev-RRE inh
Cc1ccccc1C(=O)N1CCN(c2ccc(NC(=O)CSc3ccc(Cl)cc3)cc2)CC1 | . | . | - | 85.8 | . | -
O=C(Cc1ccccc1)Nc1ccc(N2CCCC2)cc1 | - | - | - | - | - | -
CCOC(=O)c1cnn(-c2cccc(Cl)c2)c1N | - | - | - | - | - | -
COc1nc(-c2ccc(C)cc2)ccc1-c1noc(-c2ccco2)n1 | - | - | . | . | 237 | -
CCN1C=CC2=C(C#N)C(N)C(C#N)(C#N)C(c3ccccc3C(F)(F)F)C2C1 (configuration not stated) | - | - | - | - | - | 58
Cc1n(CC(O)COC2CCCCC2)c2ccccc2[n+]1C (configuration not stated) | - | - | - | - | - | -
CC(NC(=O)c1cc2c(=O)n(C)c3ccccc3c2n1C)c1ccc2c(c1)OCCO2 (configuration not stated) | - | - | - | - | 277[fluorescence artefact?] | -
COC(=O)c1ccccc1NC(=S)NC(NC(=O)COc1ccccc1)C(Cl)(Cl)Cl (configuration not stated) | . | . | - | - | . | -
CCOC(=O)C1=C(C)NC(=O)C(C(N)=O)C1c1ccccc1 (configuration not stated) | - | - | 37 | - | - | -
CCc1cc2cc(C(=O)Nc3ccccc3F)sc2s1 | - | - | - | - | - | -
O=C(Nc1ccc(S(=O)(=O)N2CCCCCC2)cc1)c1ccc(Br)o1 | - | - | - | - | - | -
Cc1nn(Cc2ccc(C(=O)Nc3nc4c(C)cccc4s3)o2)c(C)c1Br | 50.3 | - | - | - | - | -
COc1ccc(N2CCN(C(=O)CCCn3c(=O)[nH]c4ccsc4c3=O)CC2)cc1 | - | 75 | - | - | - | -
O=C(COc1ccccc1)NNC(=S)NC(=O)c1ccc(Cl)cc1Cl | - | - | - | - | - | -
CCCSc1nnc(Cn2c(=O)sc3ccccc32)n1-c1ccccc1 | - | 86[fluorescence artefact?] | - | - | - | -
COc1ccccc1NC(=O)CSc1nnc(COc2ccc(Cl)cc2)n1Cc1ccco1 | - | - | - | - | - | -
CSC1=N/C(=C\c2ccc(Br)o2)C(=O)S1 | 69 | 72 | - | - | - | -
Cc1ccc2c(COC(=O)c3n[nH]c4ccccc34)cc(=O)oc2c1 | - | - | . | . | 200 | .
CSc1nc2ccc3nc(NC(=O)c4ccccc4)sc3c2s1 | 55[fluorescence artefact?] | - | . | . | 223[fluorescence artefact?] | -
COc1cc(OC)c(S(=O)(=O)N2CCCCC2)cc1S(=O)(=O)N1CCCCC1 | - | - | - | - | - | -
O=C(c1ccccc1)c1ccccc1C(=O)N1CCOCC1 | - | - | - | - | - | -
CCN1C=C(Cc2ccccc2C)C2=C(C1)C(c1ccccc1C)C(C#N)=C(N)O2 (configuration not stated) | . | . | - | - | . | -
CCOc1cc(/C=C(/C#N)C(=O)Nc2ccc(O)cc2)cc(Br)c1O | . | . | - | - | . | 117[fluorescence artefact?]
c1ccc(OCc2nn3c(Cn4nnc5ccccc54)nnc3s2)cc1 | - | - | . | . | - | .
O=C(c1cccc(F)c1)N1CCN(c2cccc(Cl)c2)CC1 | - | - | . | . | - | 141.2[fluorescence artefact?]
SMILES | ERa SRC1 inh | ERb coact inh | sEH act | sEH inhibitor | ERa SRC1 pot | HIV Rev-RRE inh
CCS(=O)(=O)N1Cc2ccccc2CC1C(=O)N1CCN(c2ccccc2)CC1 (configuration not stated) | - | - | - | - | 223[fluorescence artefact?] | -
O=C(NCc1cccs1)c1cc(-c2cccs2)on1 | - | - | - | - | - | -
O=C(O)CCn1[nH]c(=O)ccc1=O | - | - | - | - | - | -
CCCCOC(=O)c1c(C)oc2ccc(NS(=O)(=O)c3ccc4c5c(cccc35)C(=O)N4)cc12 | - | 53 | - | - | - | -
CCn1c(SCC(=O)Nc2oc(-c3ccccc3)c(-c3ccccc3)c2C#N)nnc1-c1ccco1 | - | - | - | - | - | -
COC(=O)c1ccc(-c2ccco2)n1Cc1nc(-c2ccc(OC)c(OC)c2)oc1C | 70[fluorescence artefact?] | 67[fluorescence artefact?] | . | . | - | .
COc1ccc(-c2nc(Cn3c(SCc4ccccc4F)nc4ccncc43)c(C)o2)cc1 | - | - | - | - | 458.4[fluorescence artefact?] | -
CCCN1C(=O)/C(=C/c2ccc(C)o2)SC1=Nc1ccc(OC)cc1 | . | . | - | - | . | -
COCCOC(=O)c1c(C)oc2ccc(NS(=O)(=O)c3ccc(C(=O)O)cc3)cc12 | - | 54[fluorescence artefact?] | . | . | - | .
O=S(=O)(c1ccc(F)cc1)N1CCn2c(nc3ccccc32)C1 | - | - | - | - | - | -
CCOc1ccc2nc(SCC#N)c(C#N)cc2c1 | - | - | - | - | 252 | -
CCCc1cc2c(=O)c(-c3ccccn3)coc2cc1OC | - | - | - | - | +[fluorescence artefact?] | -
COC(=O)c1ccccc1N1C(=O)[C@@H]2C(c3ccc(F)cc3)=NO[C@@H]2C1=O | - | - | - | - | - | -
COc1ccc(CC(=O)Nc2ccc(-c3nnc(-c4ccccc4)o3)cc2)cc1OC | 70[fluorescence artefact?] | 51[fluorescence artefact?] | - | - | - | -
Cc1cc(NS(=O)(=O)c2ccc(Nc3nc(-c4sc(NC(=O)c5ccccc5)nc4C)cs3)cc2)no1 | - | - | - | 93.6 | - | -
Cn1c(C(=O)Nc2ccc3c(c2)OCO3)cc2c(=O)n(C)c3ccccc3c21 | 77 | 59 | . | . | - | .
Fc1cccc(CSc2ncnc3c2oc2ccccc23)c1 | - | 57.2[fluorescence artefact?] | - | - | 401.8[fluorescence artefact?] | -
COc1ccc2[nH]c(=O)c(CN(CCO)C(=O)NCc3ccccc3)cc2c1 | - | - | - | - | - | -
O=C(CSc1ncnc2c1oc1ccccc12)c1cccs1 | - | - | - | - | 282.9[fluorescence artefact?] | -
Cc1nnc(C)n1N1C(=O)c2cccc3cccc(c23)C1=O | - | - | - | - | - | -
CCSc1ncnc2c1oc1ccccc12 | - | - | - | - | - | -
O=C(C1Cc2ccccc2CN1S(=O)(=O)c1ccc(F)cc1)N1CCOCC1 (configuration not stated) | - | - | - | - | - | -
Cc1cc(=O)n2nc(N3CCCC(C(=O)NCc4ccc5c(c4)OCO5)C3)sc2n1 (configuration not stated) | - | - | . | . | - | .
CSc1nc2nccc(-c3ccc(-c4ccccc4)cc3)n2n1 | - | - | - | - | 220.5 | -
CCOC(=O)C1CCCN(CC(=O)/C=C2/N(C)c3ccccc3C2(C)C)C1 (configuration not stated) | - | - | - | - | - | -
SMILES | ERa SRC1 inh | ERb coact inh | sEH act | sEH inhibitor | ERa SRC1 pot | HIV Rev-RRE inh
CC(C)(C)c1cc(Cc2ccccc2)[nH]n1 | - | - | - | - | - | -
CCCCC1OC23CCCCC2C(C#N)(C(=N)O3)C1(C#N)C#N (configuration not stated) | - | - | - | - | - | -
COc1ccc(N=C2S/C(=C\c3ccc(N4CCOCC4)o3)C(=O)N2CCc2c[nH]c3ccccc23)cc1 | . | . | - | - | . | 131[fluorescence artefact?]
CN1/C(=C\C(=O)COC(=O)Cn2nnc(-c3ccccc3)n2)C(C)(C)c2ccccc21 | - | - | - | - | 291.6 | -
COCCNC(=O)CSc1ncnc2sccc12 | - | - | . | . | - | -
CC(=O)c1cc(C#N)c(SCC(=O)OC(C)C)nc1C | - | - | - | - | - | -
Cn1nc([N+](=O)[O-])c2c(-c3nc4ccccc4s3)c(N)n(C3CCCCC3)c2c1=O | 93.4 | 65.4 | - | - | - | -
COc1ccc(-c2cc(C(F)(F)F)n3nc(C(=O)N4CCCC4)cc3n2)cc1 | - | - | . | . | - | .
O=C(NCc1ccc2c(c1)OCO2)c1ccc(CN2CCOCC2)cc1 | - | - | - | - | - | -
O=C(CSc1ncnc2c1oc1ccccc12)NCC1CCCO1 (configuration not stated) | - | - | - | - | - | -
